# Measurements from different studies.
# Protocols differ between the studies behind these lines.
# Target: Calcium/calmodulin-dependent protein kinase kinase 1 (CAMKK1, Homo sapiens, UniProt Q8N5S9)
Structure (SMILES),assay,setting,quantity,result
Cn1c2c(c3ccc(Cl)c(Cl)c31)C(C#N)C(C)(C)NC2=O (stereo not shown),"thermal stability, DSF",10 µM,ΔTm,2.6 °C
Cc1ccc(C(=O)Nc2ccc(CN3CCN(C)CC3)c(C(F)(F)F)c2)cc1C#Cc1cnc2cccnn12,"enzyme activity, inhibitor",23.5 nM,remaining activity,85%
CC(C)(C)c1nc2c(s1)c1nc(N)ncc1c1ccc(NS(=O)(=O)c3c(F)cccc3F)c(F)c12,"enzyme activity, inhibitor, radiometric",1 µM,remaining activity,88%
CCCCNc1ncc2c(-c3ccc(F)cc3)nn(C[C@H]3CC[C@H](N)CC3)c2n1,"target engagement in cells, inhibitor, chemoproteomics",20 mM,inhibition,20.6%
CN(c1ncccc1CNc1nc(Nc2ccc3c(c2)CC(=O)N3)ncc1C(F)(F)F)S(C)(=O)=O,"enzyme activity, inhibitor",1 µM,inhibition,46%
Cn1c2c(c3ccc(Cl)c(Cl)c31)C(C#N)C1(CCN(C(=O)OC(C)(C)C)CC1)NC2=O (racemic),"thermal stability, DSF",10 µM,ΔTm,-0.1 °C
Oc1ccc(-c2nc(-c3ccncc3)c(-c3ccc(F)cc3)[nH]2)cc1,cell-free assay,0.5 µM,remaining signal,123%
O=C(Nc1cnn(-c2csc(C(=O)NC3COC3)c2)c1)Nc1ccccc1Cl,"enzyme activity, inhibitor",5 µM,remaining activity,130%
Cc1nc(N2CC[C@@H](O)C2)ncc1-c1cc(C(F)(F)F)cc2[nH]ncc12,"binding, competition with immobilised ligand",1 µM,remaining binding,100%
CN1CC(Oc2cnc(C#N)cc2-c2ccn3nc(NC(=O)C4CC4)cc3c2)C1,"enzyme activity, inhibitor",1 µM,inhibition,3%
Cc1c(NC(=O)c2cc(C(N)=O)nc3cc(F)ccc23)c(C(F)(F)F)nn1Cc1ccc(C#N)cc1,"cell-free assay, competition with immobilised ligand",1 µM,remaining binding,97%
Nc1nc(Nc2ccc(S(N)(=O)=O)cc2)nn1C(=O)c1c(F)cccc1F,cell-free assay,0.5 µM,remaining signal,86.4%
Nc1ncnc2occ(-c3ccc(NC(=O)Nc4cc(C(F)(F)F)ccc4F)cc3)c12,"cell-free assay, inhibitor",20 µM,remaining signal,28%
CCCOc1ccc([C@H]2[C@H](C(=O)O)[C@@H](c3ccc4c(c3)OCO4)CN2CC(=O)Nc2c(CC)cccc2CC)cc1,"cell-free assay, competition with immobilised ligand",1 µM,remaining binding,86%
O=C(Nc1cnn(-c2csc(C(=O)NC3COC3)c2)c1)Nc1c(F)cccc1Cl,"enzyme activity, inhibitor",5 µM,remaining activity,93.7%
O=c1nc(-c2ccccn2)sc2ccccc12,"binding, competition with immobilised ligand",1 µM,remaining binding,96%
O=C1Nc2ccc(Cl)cc2C1=Cc1cc(Cl)c(O)c(Cl)c1,cell-free assay,0.5 µM,remaining signal,52.5%
NS(=O)(=O)c1cc(NC(=O)Cc2ccccc2)ccc1Oc1cccc(Cl)c1,"cell-free assay, competition with immobilised ligand",1 µM,remaining binding,100%
Cn1c2c(c3ccc(Cl)c(Cl)c31)C(C#N)C1(CCOCC1)NC2=O (stereo not shown),"thermal stability, DSF",10 µM,ΔTm,1.2 °C
